# From PubChem BioAssay
# M1 PAM: potentiates human M1 receptor response to acetylcholine; CHO-K1 hM1, Fluo-8 calcium fluorescence, ACh EC20; 0% = ACh EC20, 100% = maximal ACh; activation, % at 3 µM; 360,000 tested, 0.088% active; AID 588819; in the data active = activation above about 19%, passing the limit was not always enough
# Target sequence (P11229 whole entry, looked up): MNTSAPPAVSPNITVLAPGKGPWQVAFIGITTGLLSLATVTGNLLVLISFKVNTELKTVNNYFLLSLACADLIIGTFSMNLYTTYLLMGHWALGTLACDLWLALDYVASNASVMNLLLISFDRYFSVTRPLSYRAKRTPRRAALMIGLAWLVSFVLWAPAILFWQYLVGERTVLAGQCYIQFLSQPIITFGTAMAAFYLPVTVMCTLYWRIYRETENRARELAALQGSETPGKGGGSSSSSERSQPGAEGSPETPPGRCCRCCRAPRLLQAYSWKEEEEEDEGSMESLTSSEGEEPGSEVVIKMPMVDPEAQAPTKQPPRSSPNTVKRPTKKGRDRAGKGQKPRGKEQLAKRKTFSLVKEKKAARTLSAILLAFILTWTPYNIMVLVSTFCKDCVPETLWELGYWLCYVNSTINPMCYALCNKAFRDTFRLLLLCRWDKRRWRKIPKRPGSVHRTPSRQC
# CHRM1 agonist: activates human CHRM1 receptor | CHO-K1 hM1, Fluo-8 calcium fluorescence, agonist mode; 0% DMSO, 100% acetylcholine EC100 | 360,000 tested, 0.33% active | activation, % at 3 µM;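 active = activation above the run's mean compound activation plus 3 SD, cut at about 16% in these data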;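 also: peak over basal fluorescence ratio within a 140 s kinetic read after compound addition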
# M5 PAM: CHRM5 positive allosteric modulation. activation, % at 3 µM. CHO-K1 hM5, Fluo-8 calcium, ACh EC20 PAM; 0% = ACh EC20, 100% = ACh EC100. 360,000 tested, 0.3% active. P08912. AID 624038;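 active = activation above the run cutoff, the mean activation of all test compounds plus 3 SD, cut at about 18% in these data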
#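 System: CHO-K1 hM5 cells. Reagent: acetylcholine, EC20 level. Compound dosing: single dose, 3 µM nominal final test concentration. Timing: Post-acetylcholine fluorescence recording 140 s. Detection: Fluo-8 calcium fluorescence. Read-out: % activation, ACh-normalized. Benchmarks: ACh EC20 and EC100 wells. Repeats: singlicate, one well per test compound.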
# CHRM5 agonist: agonists of human muscarinic M5 receptor (CHRM5). CHO-K1 hM5 cells, Fluo-8 calcium fluorescence; 0% DMSO wells, 100% maximal acetylcholine response. activation, % at 3 µM. 360,000 tested, 0.19% active;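 active = activation above the run's mean over test compounds plus 3 SD, cut at about 23% in these data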;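 also: signal is peak over basal fluorescence ratio across the kinetic read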
# CHRM1 antagonist: antagonists of human M1 muscarinic receptor; inhibition, % at 3 µM; P11229; 360,000 tested, 1.3% active; CHO-K1 hM1, Fluo-8 calcium fluorescence, ACh EC80 antagonist;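 active = percent inhibition above its own plate's cutoff, namely the mean of that plate's compound wells plus 3 SD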;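 also: peak over basal fluorescence ratio during 140 s after agonist addition; 0% = ACh EC80 plus DMSO and 100% = DMSO alone without agonist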
# CHRM5 antagonist: blocks acetylcholine activation of human M5 receptor; P08912; CHO-hM5 cells, Fluo-8 calcium fluorescence, ACh EC80; inhibition, % at 3 µM; 360,000 tested, 0.59% active; AID 624040;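 active = inhibition above a per-plate cutoff, the mean of that plate's test compounds plus 3 SD, cut at about 27% in these data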;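 also: 0% = acetylcholine EC80 with DMSO and 100% = DMSO without agonist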
# * marks the source's active call; other numbers are inactive results; x = not tested or not shown. Hits are enriched below; roughly 2% of the tested compounds scored in any of these assays.
SMILES,M1 PAM,CHRM1 agonist,M5 PAM,CHRM5 agonist,CHRM1 antagonist,CHRM5 antagonist
C[C@]12CCC(=O)C=C1CC[C@@H]1[C@@H]2CC[C@@]2(C)[C@H]1CC[C@@]21CCC(=O)O1,-21,-8,-10,-8,31*,-6
N#C/C(=N\Nc1ccc([N+](=O)[O-])cc1)C(N)=S,2,6,-20,7,-2,30*
O=C(c1[nH]c(C(F)(F)F)nc1-c1ccccc1)N1CCN(c2ccccn2)CC1,-1,-3,3,3,-18,8
CCOC(=O)CNC(=O)N(C)[C@H]1C[C@H]2c3[nH]c4ccccc4c3CCN2C(=O)[C@H]1[C@H](C)O,8,-3,-1,3,-5,0
COc1ccc(CN(C)Cc2c(O)ccc3cc(Br)ccc23)cc1OC,17,1,23*,1,4,-10
CSCCC(NS(=O)(=O)c1cccc(C(F)(F)F)c1)C(=O)N(C)Cc1ccc2c(c1)OCCO2 (stereo not given),-14,-1,-23,3,38*,11
CSc1ccc(CN2CCC(N3CCC(C(=O)NC4CC4)CC3)CC2)cc1,6,-5,-1,-3,-8,-2
COc1ccc(/C=C/C(=O)O)cc1S(=O)(=O)NCc1ccco1,11,-1,25*,8,-10,-1
CCc1ccccc1NC(=O)CN1CCN(C(=O)CN2C(=O)NC3(CCCCC3C)C2=O)CC1 (stereo not given),-1,-2,-3,0,1,4
COc1ccc(NS(=O)(=O)c2c(C)cc(C)cc2C)cc1,9,-2,26*,-11,-8,5
CC(=O)NC1(NC(C)=O)CCN(C)C(c2ccccc2)C1C (stereo not given),-6,-2,10,26*,2,-8
C[C@@H]1CN([C@H](C)CO)C(=O)CCCn2nncc2CO[C@H]1CN(C)Cc1ccc2cccnc2c1,-7,-3,-2,2,4,-1
Fc1ccc(C(CCCn2nnc(-c3cccnc3)n2)c2ccc(F)cc2)cc1,-8,-2,-54,-10,27*,22
Cc1cccc2sc(NNC(=O)c3ccc(S(=O)(=O)N4CCCC(C)C4)cc3)nc12 (stereo not given),-16,-1,-13,3,67*,7
OCC[C@@H]1C[C@H](O)[C@@H](O)[C@]2(OCc3cc(C(F)(F)F)ccc32)O1,5,-1,-8,3,17,2
Cc1cccnc1C(NC(=O)C1CCN(Cc2ccccc2)CC1)c1ccc(F)cc1 (stereo not given),0,-3,-16,-3,-7,2
COc1ccc(C(c2nnnn2-c2ccc(OC)cc2)N2CCN(C/C=C/c3ccccc3)CC2)cc1 (stereo not given),-26,-6,-23,-8,74*,51*
COc1cc(CN(C)CC2CCCN(CCc3ccccc3F)C2)cc(Cl)c1OC (stereo not given),-27,-10,-15,-17,74*,16
Cn1ccc2c(N3c4ccccc4CCc4ccccc43)cc3c(c21)C1CCC3O1 (stereo not given),0,-5,-9,2,-7,10
O=C(NCc1ccco1)c1ccc(CS(=O)c2ccccc2Cl)o1 (stereo not given),21,8,-7,0,-3,7
Oc1ccc(Cl)cc1C1=NNC(c2ccc(Cl)cc2)C1 (stereo not given),5,0,-5,-1,-5,3
C[C@H](CO)N1C[C@H](C)[C@H](CN(C)S(=O)(=O)c2cccc(F)c2)Oc2ncc(-c3cccc(C(=O)N(C)C)c3)cc2C1=O,-2,-2,5,0,-4,-11
Fc1cccc(F)c1CSc1nc2ccccc2[nH]1,1,-6,-3,-3,3,-1
COc1cc(C(=O)Nc2cccc(C(C)=O)c2)cc(OC)c1OC,7,0,0,3,-8,5
COc1ccccc1CNC(=O)C1CCCN1S(=O)(=O)c1ccc2c(c1)C(C)(C)C(=O)N2C (stereo not given),4,-2,-2,1,-2,-4
SMILES,M1 PAM,CHRM1 agonist,M5 PAM,CHRM5 agonist,CHRM1 antagonist,CHRM5 antagonist
Cc1cc(C)cc(N(CC(=O)NCc2ccc(F)cc2)C(=O)c2snc(C(N)=O)c2N)c1,11,16*,3,10,-6,-6
Cc1ccc(CC2(OCCN(C)C)CCC(C(C)(C)C)CC2)cc1 (stereo not given),5,4,6,8,-2,3
CC1(c2nnnn2-c2ccc3c(c2)OCCO3)CCC(=O)N1CCc1ccc(O)cc1 (stereo not given),x,x,-3,6,x,1
COC(=O)c1ccc(CN2CCCC(CO)(Cc3ccccc3F)C2)cc1 (stereo not given),-18,3,0,-12,26,-2
CN1CCN(c2ncnc3c2[nH]c2ccc(F)cc23)CC1,1,-4,0,-2,-3,3
CC(Oc1ccccc1)C(=O)OCC(=O)Nc1sccc1C(N)=O (stereo not given),-20,1,-23,11,40*,17
CN(CCOc1ccc(Cl)cc1)C(=O)c1cc(-c2ccco2)nc2ccccc12,-11,-1,-26,2,38*,28*
Cc1cc(C)c(OCC(=O)Nc2ccccc2N2CCCCC2)c(C)c1,11,0,-2,1,-14,5
COc1ccc(C(CNC(=O)Cc2ccc(-c3ccccc3)cc2)N(C)C)cc1 (stereo not given),-29,-11,-3,-4,42*,-7
C[C@H](CO)N1C[C@H](C)[C@@H](CN(C)S(=O)(=O)c2cccs2)Oc2c(NC(=O)Nc3ccc4c(c3)OCO4)cccc2C1=O,-3,-7,-13,-3,-2,7
CC(=O)c1ccc(S(=O)(=O)NCCC(=O)NC2CCN(Cc3ccccc3)CC2)cc1,11,-7,19*,-1,-6,3
Cn1c(-c2ccccc2)cnc1NCc1ccc(F)cc1,-20,-9,-7,-19,29,6
CC1=C(C(=O)N2CCOCC2)CC(CC(=O)NCc2cccc3ccccc23)C(=O)N1Cc1ccc(C(C)(C)C)cc1 (stereo not given),-14,-2,-4,4,11,10
CC(C)C[C@H]1CN=C(Nc2ccccc2)N1CCc1cccc(F)c1,-39,63*,-40,74*,57*,38*
O=C(N1CCc2[nH]c3ccccc3c2C1)C(F)(F)F,-12,46*,-9,22,8,18
CC(C)(O)C#Cc1ccc(CN2CCN(C3CCCCC3)C(CCO)C2)s1 (stereo not given),-28,-13,4,-8,18,-2
CC(C)Cc1ccc(C(C)C(=O)Nc2nccs2)cc1 (stereo not given),1,24*,-1,38*,-1,26
COc1ccc(-n2c(SCC(=O)N(C)C3CCS(=O)(=O)C3)nc3ccc(O)cc3c2=O)cc1OC (stereo not given),-1,-4,-8,-2,3,29*
COc1ccc(-c2cc(CNC(=O)CCl)on2)cc1,6,-4,19*,0,-3,-7
